From paper PMC3478735 (ACS Nano, 2012)

Legend:
[1] = system: HeLa cells; assay: Uptake of myr-TP-LyP-1 nanocomplexes in the presence of endocytosis inhibitors; type: cell-based, human; details: inhibitor 1 h at 37 °C, then nanocomplexes (2 μM peptide, 100 nM siRNA) 1 h, flow cytometry
Summary of the method: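 HeLa cells at ~70% confluence. Small-molecule inhibitors applied 1 h at 37 °C. Then nanocomplexes of labelled peptide (2 μM) with GFP siRNA (100 nM) added for a further 1 h at 37 °C. Cells washed three times with cold PBS, trypsinised, and uptake read by flow cytometry.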

[2] = system: HeLa cells; assay: Endosomal escape, codelivery of Calcein, fluorescence microscopy; type: cell-based, human
Summary of the method: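 HeLa cells plated 48 h ahead to ≥70% confluence. Calcein 0.25 mM added alone or with nanocomplexes (100 nM siRNA) in DMEM + 10% bovine serum, 1 h, 37 °C. Cells washed three times in PBS and imaged live (FITC filter). Cells with diffuse cytoplasmic fluorescence counted in ≥8 random fields, normalised to total cells (500–800 per carrier per experiment), reported as mean % per field.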

CCCCCCCCCC(=O)NC(CN1CCOCC1)C(O)c1ccccc1 (stereo not shown) [PDMP]
uptake of myr-TP-LyP-1 nanocomplexes in the presence of the inhibitor [1]: significantly decreased

OCC1OC(O)CC(O)C1O (stereo not shown) [deoxyglucose]
uptake of myr-TP-LyP-1 nanocomplexes in the presence of the inhibitor [1]: significantly decreased

C[C@@H](O)[C@@H]1NC(=O)[C@H](CCCNC(=N)N)NC(=O)[C@H](CCCCN)NC(=O)[C@H](CC(N)=O)NC(=O)CNC(=O)[C@@H](N)CSSC[C@@H](C(=O)O)NC(=O)CNC(=O)[C@H](CCCNC(=N)N)NC1=O [LyP-1]
endosomal escape [2]: little or no endosomal escape

N=C(N)NC(=O)c1nc(Cl)c(N)nc1N [amiloride]
uptake of myr-TP-LyP-1 nanocomplexes in the presence of the inhibitor [1]: significantly decreased
